pIC50: −log10 of the molar value. The source made the active and inactive calls. The calls are words filed in the database; no cut-off is given here.
What was measured:
[1] = tested on: A549; test: Compound tested against A549 lung carcinoma in the sulforhodamine B assay.; type: functional, cell-based; details: Homo sapiens
Summary of the method: (§1)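 Sulforhodamine B assay. Cells plated at 50 000/well; drug added on day 2 at 10^1–10^-5 μg/mL in half-log steps from DMSO stock diluted in PBS, final DMSO ≤0.1%. After 8-day exposure at 37 °C, cells fixed with TCA at 4 °C for 1 h and stained 30 min with 0.4% SRB. Dye solubilized in 10 mM Tris and OD read at 564 nm. Six wells per concentration; IC50 averaged.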

[2] = tested on: UACC-375; test: Inhibitory activity against […] cell line; type: functional, cell-based; details: Homo sapiens
[3] = tested on: L1210; test: Inhibitory activity against sensitive L1210 cell lines; type: functional, cell-based; details: Mus musculus
[4] = tested on: L1210; test: Inhibitory activity against resistant murine leukemia L1210 cell lines.; type: functional, cell-based; details: Mus musculus
[5] = tested on: L1210; test: Compound was tested against L1210 leukemia at % increase in life span (ILS) in mice at 8 mg/kg dosage; Not active; type: functional, organism-based; design: dose 8 mg/kg; details: Mus musculus
[6] = tested on: MCF7; test: Tested against […] breast carcinoma (doxorubicin resistant) cell line in the sulforhodamine B assay.; type: functional, cell-based; details: Homo sapiens; summary of the method: as §1
[7] = tested on: MCF7; test: Tested against […] breast carcinoma (mitoxantrone resistant)cell line in the sulforhodamine B assay.; type: functional, cell-based; details: Homo sapiens; summary of the method: as §1
[8] = tested on: OVCAR-3; test: Inhibitory activity against OVCAR-3 cell line; type: functional, cell-based; details: Homo sapiens
[9] = species: Rattus norvegicus; test: Cardiotoxicity by a neonatal rat heart myocyte assay; type: toxicity
Summary of the method: (§2)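 Neonatal rat heart myocytes exposed to drug for 1 h. Read-out is the ATP/protein ratio relative to untreated control myocytes. IC50 is the 1-h concentration that reduces this ratio to 50% of control.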

[10] = tested on: Tumor cell line; test: An average for IC50 values in the two solid tumor cell lines.; type: functional, cell-based
[11] = tested on: WiDr; test: Compound tested against WiDr colon carcinoma (resistant) in the sulforhodamine B assay.; type: functional, cell-based; details: Homo sapiens; summary of the method: as §1
[12] = tested on: WiDr; test: Compound tested against WiDr colon (sensitive) in the sulforhodamine B assay.; type: functional, cell-based; details: Homo sapiens; summary of the method: as §1
[13] = Toxicity ratio determined by the quotient of IC50 values in the myocytes divided by the average value in the three tumor lines.; type: functional
Summary of the method: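 Ratio is the myocyte cardiotoxicity IC50 (1-h exposure, ATP/protein ratio versus untreated myocytes) divided by the mean IC50 in sensitive L1210 and the two human tumor lines, measured with continuous exposure.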

[14] = An average for IC50 values in the two solid tumor cell lines and sensitive L1210 leukemia cell line.; type: functional, cell-based
[15] = tested on: MCF7; test: Tested against […] breast carcinoma (sensitive) cell line in the sulforhodamine B assay.; type: functional, cell-based; details: Homo sapiens; summary of the method: as §1
[16] = tested on: A549; test: Tested against A549 lung carcinoma in the sulforhodamine B assay.; type: functional, cell-based; details: Homo sapiens; summary of the method: as §1
[17] = tested on: B16; test: Compound was tested against sc B16 melanoma at % tumor growth inhibition(TGI) in mice at 3.2 mg/kg dosage.; type: functional; details: Mus musculus, route subcutaneous, read-out: TGI
[18] = tested on: L1210; test: Compound was tested against L1210 leukemia at % increase in life span (ILS) in mice at 1.6 mg/kg dosage.; type: functional; details: Mus musculus
Summary of the method: (§3)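 Male DBA/2J mice, 10 per group, inoculated ip on day 0 with 10^6 freshly harvested leukemia cells. Compound given ip in equal doses on days 1, 5 and 9; controls received saline ip on the same days. Highest dose set 10% below the acute LD10. %ILS = 100 × (treated − control)/control, using median life span per group; value reported at highest nontoxic dose.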

[19] = tested on: P388; test: Compound was tested against P388 leukemia at % increase in life span (ILS) in mice at 1.6 mg/kg dosage.; type: functional; details: Mus musculus; summary of the method: as §3
[20] = tested on: WiDr; test: Tested against WiDr colon carcinoma (resistant) in the sulforhodamine B assay.; type: functional, cell-based; details: Homo sapiens; summary of the method: as §1
[21] = tested on: WiDr; test: Tested against WiDr colon (sensitive) in the sulforhodamine B assay.; type: functional, cell-based; details: Homo sapiens; summary of the method: as §1
[22] = tested on: P388; test: Compound was tested against P388 leukemia at % increase in life span (ILS) in mice at 15 mg/kg dosage; Not active at highest dose tested (% ILS<25); type: functional, organism-based; design: dose 15 mg/kg; details: Mus musculus
[23] = species: Rattus norvegicus; test: Compound was tested for Cardiotoxicity by a neonatal rat heart myocyte assay.; type: functional; summary of the method: as §2
[24] = tested on: neonatal heart myocytes (Rattus norvegicus); test: Cardio toxicity was measured.
[25] = tested on: B16; test: Compound was tested against sc B16 melanoma at % tumor growth inhibition(TGI) in mice at 4 mg/kg dosage.; type: functional; details: Mus musculus, route subcutaneous, read-out: TGI
[26] = tested on: L1210; test: Compound was tested against L1210 leukemia at % increase in life span (ILS) in mice at 5 mg/kg dosage.; type: functional; details: Mus musculus; summary of the method: as §3
[27] = tested on: P388; test: Compounds was tested against P388 leukemia at % increase in life span (ILS) in mice at 4.5 mg/kg dosage.; type: functional; details: Mus musculus; summary of the method: as §3
[28] = tested on: WiDr; test: Compound was tested against WiDr colon carcinoma (resistant) in the sulforhodamine B assay.; type: functional, cell-based; details: Homo sapiens; summary of the method: as §1
[29] = tested on: A549; test: Compound was tested against A549 lung cancer cell line in the sulforhodamine B assay.; type: functional, cell-based; details: Homo sapiens; summary of the method: as §1
[30] = tested on: B16; test: Compound was tested against sc B16 melanoma cell line in mice at 15 mg/kg dosage.; type: functional; details: Mus musculus, route subcutaneous, read-out: TGI
[31] = tested on: L1210; test: Compound was tested against L1210 leukemia cell line in mice at 15 mg/kg dosage.; type: functional; details: Mus musculus; summary of the method: as §3
[32] = tested on: P388; test: Compound was tested against P388 leukemia cell line in mice at 15 mg/kg dosage.; type: functional; details: Mus musculus; summary of the method: as §3
[33] = tested on: WiDr; test: Compound was tested against WiDr colon carcinoma (resistant)cell line in the sulforhodamine B assay.; type: functional, cell-based; details: Homo sapiens; summary of the method: as §1
[34] = tested on: WiDr; test: Compound was tested against WiDr colon (sensitive) cell line in the sulforhodamine B assay.; type: functional, cell-based; details: Homo sapiens; summary of the method: as §1
[35] = tested on: A549; test: Compound was tested against A549 lung carcinoma cell line in the sulforhodamine B assay.; type: functional, cell-based; details: Homo sapiens; summary of the method: as §1
[36] = tested on: WiDr; test: Compound tested against WiDr colon carcinoma (resistant)cell line in the sulforhodamine B assay.; type: functional, cell-based; details: Homo sapiens; summary of the method: as §1
[37] = tested on: B16; test: Compound were tested against sc B16 melanoma at % tumor growth inhibition(TGI) in mice at 3 mg/kg dosage.; type: functional; details: Mus musculus, route subcutaneous, read-out: TGI
[38] = tested on: P388; test: Compound was tested against P388 leukemia at % increase in life span (ILS) in mice at 3 mg/kg dosage.; type: functional; details: Mus musculus; summary of the method: as §3
[39] = tested on: B16; test: Compound was tested against sc B16 melanoma at % tumor growth inhibition(TGI) in mice at 6 mg/kg dosage; no palpable tumor; type: functional; details: Mus musculus, route subcutaneous, read-out: TGI
[40] = tested on: L1210; test: Compound was tested against L1210 leukemia at % increase in life span (ILS) in mice at 8 mg/kg dosage.; type: functional; details: Mus musculus; summary of the method: as §3
[41] = tested on: P388; test: Compound was tested against P388 leukemia at % increase in life span (ILS) in mice at 5 mg/kg dosage.; type: functional; details: Mus musculus; summary of the method: as §3
[42] = tested on: P388; test: Compound was tested against P388 leukemia at % increase in life span (ILS) in mice at 15 mg/kg dosage.; type: functional; details: Mus musculus; summary of the method: as §3

Row | Compound | pIC50 [2] | pIC50 [3] | pIC50 [4] | pIC50 [6] | pIC50 [7] | pIC50 [8] | pIC50 [9] | pIC50 [10] | Toxicity ratio [13] | pIC50 [14] | pIC50 [15] | pIC50 [16] | pIC50 [20] | pIC50 [21] | other results
1 | CN(C)CCOc1ccc2c3c(c4ccccc4cc13)C(=O)N(CCN(C)C)C2=O | 7.51 | 9.70 | 8.89 | 8.05 | 8.41 | 7.51 | 5.26 | 7.51 | 262 | 7.68 | 8.41 |  |  |  | pIC50 [1]: 9.24; ILS [5]: inactive; pIC50 [11]: 8.00; pIC50 [12]: 8.62
2 | O=C1c2c(O)ccc(O)c2C(=O)c2c(NCCNCCO)ccc(NCCNCCO)c21 [MITOXANTRONE] |  | 8.01 |  | 7.14 | 7.39 |  | 5.11 | 7.57 | 368 | 7.68 | 8.06 | 8.51 | 6.31 | 8.09 | inhibition in vivo at 3.2 mg/kg [17]: 130%; ILS at 1.6 mg/kg [18]: 150%; ILS at 1.6 mg/kg [19]: 200%
3 | Cc1ccc2c3c(c4ccccc4cc13)C(=O)N(CCN(C)C)C2=O | 6.85 | 8.17 | 7.57 |  |  | 6.66 |  | 6.75 | 8.1 |  |  |  |  |  | ILS [22]: inactive; pIC50 [23]: 6.00; pIC50 [24]: 6.00
4 | COc1cccc2c1C(=O)c1c(O)c3c(c(O)c1C2=O)C[C@@](O)(C(=O)CO)C[C@@H]3O[C@H]1C[C@H](N)[C@H](O)[C@H](C)O1 [DOXORUBICIN] |  |  |  |  |  |  | 4.99 | 7.13 |  | 7.21 |  |  |  | 7.28 | inhibition in vivo at 4 mg/kg [25]: 120%; ILS at 5 mg/kg [26]: 210%; ILS at 4.5 mg/kg [27]: 113%; pIC50 [28]: 6.89
5 | CN(C)CCN1C(=O)c2cccc3cc4ccccc4c(c23)C1=O [AZONAFIDE] |  | 8.15 |  | 7.15 | 7.70 |  | 5.70 | 7.19 | 44 | 7.35 | 7.74 |  |  |  | pIC50 [29]: 8.00; inhibition in vivo at 15 mg/kg [30]: 74%; ILS at 15 mg/kg [31]: 72%; ILS at 15 mg/kg [32]: 79%; pIC50 [33]: 7.03; pIC50 [34]: 7.89
6 | CN(C)CCN1C(=O)c2ccc(I)c3cc4ccccc4c(c23)C1=O | 6.38 | 6.38 | 6.38 | 7.52 | 8.00 | 6.38 | 4.36 | 6.38 | 105 | 6.38 | 7.96 |  |  |  | pIC50 [35]: 8.00; pIC50 [34]: 7.19; pIC50 [36]: 6.21
7 | CN(C)CCNc1ccc2c3c(c4ccccc4cc13)C(=O)N(CCN(C)C)C2=O | 7.96 | 10.40 | 10.40 | 7.85 | 8.72 | 7.20 | 5.38 | 7.43 | 171 | 7.60 | 9.00 | 9.37 | 7.85 | 8.77 | inhibition in vivo at 3 mg/kg [37]: 66%; ILS at 3 mg/kg [38]: 44%
8 | CCOc1ccc2c3c(c4ccccc4cc13)C(=O)N(CCN(C)C)C2=O | 7.72 | 8.10 | 8.17 | 7.74 | 7.85 | 9.10 | 5.75 | 8.00 | 192 | 8.03 | 7.96 | 8.54 | 7.20 | 7.77 | inhibition in vivo at 6 mg/kg [39]: > 100%; ILS at 8 mg/kg [40]: 100%; ILS at 5 mg/kg [41]: 55%
9 | COc1ccc2c3c(c4ccccc4cc13)C(=O)N(CCN(C)C)C2=O | 8.11 | 8.59 | 8.41 | 6.57 | 7.72 | 8.89 | 6.10 | 8.34 | 205 | 8.41 | 7.85 | 8.66 | 7.48 | 7.77 | ILS at 8 mg/kg [40]: 86%
10 | CN(C)CCN1C(=O)c2cccc3cc(N)cc(c23)C1=O [AMONAFIDE] |  |  |  |  |  |  | 4.32 | 5.68 | 30 | 5.79 |  |  |  |  | ILS at 15 mg/kg [42]: 88%
11 | CN(C)CCN1C(=O)c2ccc(Cl)c3cc4ccccc4c(c23)C1=O | 7.41 | 7.11 | 7.19 | 6.92 | 7.30 | 6.94 | 5.39 | 7.11 | 53 | 7.11 | 7.60 |  |  |  | pIC50 [35]: 7.72; pIC50 [33]: 6.46; pIC50 [34]: 7.15

Source: ChEMBL document CHEMBL1129062, “6- and 7-substituted 2-[2'-(dimethylamino)ethyl]-1,2-dihydro-3H-dibenz[de,h] isoquinoline-1,3-diones: synthesis, nucleophilic displacements, antitumor activity, and quantitative structure-activity relationships” (J Med Chem, 1996)
